Converted amounts (≈) assume the structure as drawn. The source made the active and inactive calls. The calls are words filed in the database; no cut-off is given here.
Experiments:
[1] = system: Mycobacterium tuberculosis; test: Antimycobacterial activity against Mycobacterium tuberculosis H37Rv ATCC 27294 after 7 days by broth microdilution assay; type: functional; details: H37Rv ATCC 27294, 168 h
Method in brief: (§1)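 Cycle 1 HTS MABA: M. tuberculosis H37Rv ATCC 27294 in 7H12 broth, 384-well, final 1% DMSO. Ten twofold dilutions, typically 100 to 0.195 µg/mL. Amikacin controls at 0.17 and 3.20 µM; the high level serves as background for percent inhibition. 7 days at 37 °C, ~95% humidity. Fluorescence read at 535 nm excitation / 590 nm emission.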

[2] = system: Mycobacterium tuberculosis; test: Antimycobacterial activity against Mycobacterium tuberculosis H37Rv ATCC 27294 after 7 days by microplate Alamar blue assay; type: functional, organism-based; details: H37Rv ATCC 27294, 168 h; method in brief: as §1
[3] = system: Mycobacterium tuberculosis; test: Antimycobacterial activity against Mycobacterium tuberculosis H37Rv ATCC 27294 at 12.5 ug/ml after 7 days by microplate Alamar blue assay relative to control; type: functional; details: H37Rv ATCC 27294, 168 h; method in brief: as §1
[4] = system: Mycobacterium tuberculosis; test: Antimycobacterial activity against Mycobacterium tuberculosis H37Rv ATCC 27294 at 25 ug/ml after 7 days by microplate Alamar blue assay relative to control; type: functional; details: H37Rv ATCC 27294, 168 h; method in brief: as §1
[5] = system: Mycobacterium tuberculosis; test: Antimycobacterial activity against Mycobacterium tuberculosis H37Rv ATCC 27294 at 50 ug/ml after 7 days by microplate Alamar blue assay relative to control; type: functional; details: H37Rv ATCC 27294, 168 h; method in brief: as §1
[6] = system: Mycobacterium tuberculosis; test: Antimycobacterial activity against Mycobacterium tuberculosis H37Rv ATCC 27294 at 100 ug/ml after 7 days by microplate Alamar blue assay relative to control; type: functional; details: H37Rv ATCC 27294, 168 h; method in brief: as §1
[7] = Cytotoxicity against mouse J774A1 cells assessed as cell viability at 75 ug/ml after 7 days by MTT assay relative to control; type: cell-based, J774.A1; details: read-out: Activity
Method in brief: (§2)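 Uninfected murine J774 macrophages grown in RPMI 1640 with L-glutamine and FBS at 37 °C, 5% CO2. Cells seeded at 2.0 × 10^5 per well in 10% FBS, then switched to 1% FBS overnight. Run in parallel with the 7-day infection assay. […] Read out by MTT as percent viability.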

[8] = Cytotoxicity against mouse J774A1 cells assessed as cell viability at 7.5 ug/ml after 7 days by MTT assay relative to control; type: cell-based, J774.A1; details: read-out: Activity; method in brief: as §2
[9] = Cytotoxicity against mouse J774A1 cells assessed as cell viability at 0.75 ug/ml after 7 days by MTT assay relative to control; type: cell-based, J774.A1; details: read-out: Activity; method in brief: as §2
[10] = system: Mycobacterium tuberculosis; test: Antimycobacterial activity against Mycobacterium tuberculosis H37Rv SRI 1345 infected in mouse J774A1 cells assessed as reduction in bacterial growth at 75 ug/ml after 7 days relative to control; type: functional, J774.A1
Method in brief: (§3)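 Murine J774 macrophages in RPMI 1640 with L-glutamine and FBS, seeded at 2.0 × 10^5 per well in 10% FBS, then switched to 1% FBS. Infected 4 h with H37Rv at MOI 5; unphagocytosed bacteria washed off. Compound added at three concentrations (0.75, 7.5, 75 µg/mL) for 7 days. At 0 and 7 days cells lysed with SDS, DNase-treated and plated on 7H10 for CFU; log reduction reported.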

[11] = system: Mycobacterium tuberculosis; test: Antimycobacterial activity against Mycobacterium tuberculosis H37Rv SRI 1345 infected in mouse J774A1 cells assessed as reduction in bacterial growth at 7.5 ug/ml after 7 days relative to control; type: functional, J774.A1; method in brief: as §3
[12] = system: Mycobacterium tuberculosis; test: Antimycobacterial activity against Mycobacterium tuberculosis H37Rv SRI 1345 incubated for 7 days under anaerobic condition measured after 7 days of recovery under gaseous condition by low oxygen recovery assay; type: functional
[13] = system: Mycobacterium tuberculosis; test: […] activity against Mycobacterium tuberculosis H37Rv SRI 1345 after 16 to 21 days; type: functional
Method in brief: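 MBC, done after MIC testing in H37Rv SRI 1345: diluted aliquots from wells without macroscopic growth are plated on Middlebrook 7H10 agar and incubated 16–21 days at 37 °C. CFUs are counted. MBC is the lowest concentration giving 99.9% kill; rejection value is ≥40 colonies.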

[14] = system: Mycobacterium tuberculosis; test: Antimycobacterial activity against Mycobacterium tuberculosis H37Rv SRI 1345 at MIC after 7 days by broth microdilution assay relative to control; type: functional
[15] = system: Mycobacterium tuberculosis; test: Antimycobacterial activity against Mycobacterium tuberculosis H37Rv SRI 1345 after 7 days by broth microdilution assay; type: functional; details: H37Rv SRI 1345, 168 h
[16] = system: Mycobacterium tuberculosis; test: Antimycobacterial activity against Mycobacterium tuberculosis H37Rv SRI 1345 infected in mouse J774A1 cells assessed as reduction in bacterial growth at 0.75 ug/ml after 7 days relative to control; type: functional, J774.A1; method in brief: as §3
[17] = system: Mycobacterium tuberculosis; test: Antimycobacterial activity against Mycobacterium tuberculosis H37Rv ATCC 27294 at 0.31 ug/ml after 7 days by microplate Alamar blue assay relative to control; type: functional; details: H37Rv ATCC 27294, 168 h; method in brief: as §1
[18] = system: Mycobacterium tuberculosis; test: Antimycobacterial activity against Mycobacterium tuberculosis H37Rv ATCC 27294 at 0.79 ug/ml after 7 days by microplate Alamar blue assay relative to control; type: functional; details: H37Rv ATCC 27294, 168 h; method in brief: as §1
[19] = system: Mycobacterium tuberculosis; test: Antimycobacterial activity against Mycobacterium tuberculosis H37Rv ATCC 27294 at 3.13 ug/ml after 7 days by microplate Alamar blue assay relative to control; type: functional; details: H37Rv ATCC 27294, 168 h; method in brief: as §1
[20] = system: Mycobacterium tuberculosis; test: Antimycobacterial activity against Mycobacterium tuberculosis H37Rv ATCC 27294 at 6.25 ug/ml after 7 days by microplate Alamar blue assay relative to control; type: functional; details: H37Rv ATCC 27294, 168 h; method in brief: as §1
[21] = system: Mycobacterium tuberculosis; test: Antimycobacterial activity against Mycobacterium tuberculosis H37Rv ATCC 27294 at 12.5 to 100 ug/ml after 7 days by microplate Alamar blue assay relative to control; type: functional; method in brief: as §1
[22] = system: Mycobacterium tuberculosis; test: Antimycobacterial activity against Mycobacterium tuberculosis H37Rv ATCC 27294 at 12.5 to 50 ug/ml after 7 days by microplate Alamar blue assay relative to control; type: functional; method in brief: as §1
[23] = system: Mycobacterium tuberculosis; test: Antimycobacterial activity against Mycobacterium tuberculosis H37Rv ATCC 27294 at 1.56 ug/ml after 7 days by microplate Alamar blue assay relative to control; type: functional; details: H37Rv ATCC 27294, 168 h; method in brief: as §1
[24] = system: Mycobacterium tuberculosis; test: Antimycobacterial activity against Mycobacterium tuberculosis H37Rv ATCC 27294 at 0.63 ug/ml after 7 days by microplate Alamar blue assay relative to control; type: functional; details: H37Rv ATCC 27294, 168 h; method in brief: as §1
[25] = system: Mycobacterium tuberculosis; test: Antimycobacterial activity against Mycobacterium tuberculosis H37Rv ATCC 27294 at 1.25 to 5 ug/ml after 7 days by microplate Alamar blue assay relative to control; type: functional; method in brief: as §1
[26] = Cytotoxicity against mouse J774A1 cells assessed as cell viability at 1 ug/ml after 7 days by MTT assay relative to control; type: cell-based, J774.A1; details: read-out: Activity; method in brief: as §2
[27] = Cytotoxicity against mouse J774A1 cells assessed as cell viability at 0.1 ug/ml after 7 days by MTT assay relative to control; type: cell-based, J774.A1; details: read-out: Activity; method in brief: as §2
[28] = Cytotoxicity against mouse J774A1 cells assessed as cell viability at 0.01 ug/ml after 7 days by MTT assay relative to control; type: cell-based, J774.A1; details: read-out: Activity; method in brief: as §2
[29] = system: Mycobacterium tuberculosis; test: Antimycobacterial activity against Mycobacterium tuberculosis H37Rv SRI 1345 infected in mouse J774A1 cells assessed as reduction in bacterial growth at 1 ug/ml after 7 days relative to control; type: functional, J774.A1
Method in brief: (§4)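 Murine J774 macrophages grown in RPMI 1640 with L-glutamine and FBS at 37 °C, 5% CO2. Plated at 2.0 × 10^5 in 10% FBS, switched to 1% FBS next day. Infected 24 h later at MOI 5 for 4 h, washed, then drug added. At 0 and 7 days, cells lysed with SDS, DNase-treated and plated on 7H10 agar for CFU. Duplicates; read-out is log reduction from day 0 to day 7.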

[30] = system: Mycobacterium tuberculosis; test: Antimycobacterial activity against Mycobacterium tuberculosis H37Rv SRI 1345 infected in mouse J774A1 cells assessed as reduction in bacterial growth at 0.1 ug/ml after 7 days relative to control; type: functional, J774.A1; method in brief: as §4
[31] = system: Mycobacterium tuberculosis; test: Antimycobacterial activity against Mycobacterium tuberculosis H37Rv SRI 1345 infected in mouse J774A1 cells assessed as reduction in bacterial growth at 0.01 ug/ml after 7 days relative to control; type: functional, J774.A1; method in brief: as §4
[32] = system: Mycobacterium tuberculosis; test: Antimycobacterial activity against Mycobacterium tuberculosis H37Rv ATCC 27294 at 0.02 ug/ml after 7 days by microplate Alamar blue assay relative to control; type: functional; details: H37Rv ATCC 27294, 168 h; method in brief: as §1

Compound	MIC90 [1]	IC50 [2]	IC90 [2]	inhibition at 12.5 µg/mL [3]	inhibition at 25 µg/mL [4]	inhibition at 50 µg/mL [5]	inhibition at 100 µg/mL [6]	INH [12]	inhibition (INH) [14]	MIC [15]	inhibition at 0.79 µg/mL [18]	inhibition at 3.13 µg/mL [19]	inhibition at 6.25 µg/mL [20]	also measured
N[C@@H]1CONC1=O [CYCLOSERINE]	25 µM (≈ 2.55 µg/mL)	12.5 µg/mL (≈ 122 µM)	13.5 µg/mL (≈ 132 µM)	51%	93.9%	96.3%	97.7%	–	–	–	–	–	–	–
CCOC(=O)c1cc(C(=O)c2ccccc2)n2ccc(-c3cc[n+](CC(=O)c4ccc(OC)cc4)cc3)cc12.[Br-]	12.5 µM	3.88 µg/mL	13.1 µg/mL	–	–	–	–	1.17 µg/mL	51%	2.34 µg/mL	9.9%	38.6%	65.1%	viability at 168 h, 75 ug/ml [7]: < 10%; viability at 168 h, 7.5 ug/ml [8]: 71%; viability at 168 h, 0.75 ug/ml [9]: 86%; fold change (FC) [10]: 3.11; fold change (FC) [11]: 2.65; Activity [13]: inactive; fold change (FC) [16]: 1.19; MIC90 [17]: 12.5 µM; inhibition (INH) [21]: 98.5%
CC[C@@H](CO)NCCN[C@@H](CC)CO [ETHAMBUTOL]	12.5 µM (≈ 2.55 µg/mL)	< 1.56 µg/mL	32.8 µg/mL (≈ 160 µM)	–	–	–	90%	–	–	–	–	84.3%	86.6%	inhibition (INH) [22]: 89%; inhibition at 1.56 µg/mL [23]: 69.1%
NNC(=O)c1ccncc1 [ISONIAZID]	0.31 µM (≈ 0.0425 µg/mL)	0.18 µg/mL (≈ 1.31 µM)	0.29 µg/mL (≈ 2.11 µM)	–	–	–	–	–	–	–	–	–	–	inhibition at 0.31 µg/mL [17]: 92.9%; inhibition at 0.63 µg/mL [24]: 93.9%; inhibition (INH) [25]: 94%
CCOC(=O)c1cc(C#N)n2ccc(-c3ccncc3)cc12	> 100 µM	33.4 µg/mL (≈ 114 µM)	59.5 µg/mL (≈ 204 µM)	15.3%	21.5%	84.9%	97.2%	–	–	–	8.6%	–	–	–
CO[C@H]1/C=C/O[C@@]2(C)Oc3c(C)c(O)c4c(O)c(c(/C=N/N5CCN(C)CC5)c(O)c4c3C2=O)NC(=O)/C(C)=C\C=C\[C@H](C)[C@H](O)[C@@H](C)[C@@H](O)[C@@H](C)[C@H](OC(C)=O)[C@@H]1C [RIFAMPIN]	0.04 µM (≈ 0.0329 µg/mL)	0.02 µg/mL (≈ 0.0243 µM)	0.02 µg/mL (≈ 0.0243 µM)	–	–	–	–	0.13 µg/mL	63%	0.049 µg/mL (≈ 0.0595 µM)	–	–	–	viability at 168 h, 1 ug/ml [26]: 85%; viability at 168 h, 0.1 ug/ml [27]: 93%; viability at 168 h, 0.01 ug/ml [28]: 94%; fold change (FC) [29]: 1.49; fold change (FC) [30]: 0.81; fold change (FC) [31]: 0.98; MBC ([13]; read-out: MBC99.9): 1.56 µg/mL (≈ 1.9 µM); inhibition at 0.02 µg/mL [32]: 61.2%

Source: ChEMBL document CHEMBL3120161, “Antimycobacterial activity of nitrogen heterocycles derivatives: bipyridine derivatives. Part III” (Eur J Med Chem, 2014)
